# Measurements taken from the RNAGym collection of RNA variant scans (doi:10.1126/science.aae0568).
# This sample holds only a part of the variants without activity.
# B1: tRNA (parent)
# chain: GUUCCGUUGGCGUAAUGGUAACGCGUCUCCCUCCUAAGGAGAAGACUGCGGGUUCGAGUCCCGUACGGAACG
# Variants of: B1
# Experiment: yeast fitness relative to wild type (ratio to wild type); higher = fitter; tRNA-Arg(CCU), competitive growth, 37 C, YPD
# In short: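 Genotype frequency changes were the basis for Darwinian fitness relative to wild type. The frequencies came from 100-nucleotide paired-end sequencing of gene amplicons from the start population and each end population of pooled yeast strains with tRNA-Arg(CCU) gene variants at the native locus. Competition ran in YPD at 37°C for 24 hours in six replicates, genotypes needed ≥ 100 starting reads, and estimates < 0.5 were set to 0.5.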
row,Variant,yeast fitness
1,C11U G39C G68C,≤ 0.5
2,C11U G39U,0.835
3,C11U G41A,0.902
4,C11U G41A C60G A65G,0.624
5,C11U G44A C49U,0.81
6,C11U G44A G50A C66G,0.511
7,C11U G52A A65U,0.567
8,C11U G52A C60A,0.593
9,C11U G56A C62A,0.567
10,C11U G56A C62G,≤ 0.5
11,C11U G58C C61U,0.65
12,C11U G58U C61A,≤ 0.5
13,C11U G63A,0.903
14,C11U G68C,0.814
15,C11U G68C A69U,0.54
16,C11U G68U,0.898
17,C11U U13A C30U G38C C49A,≤ 0.5
18,C11U U13A G41A A45U G58U C60A,≤ 0.5
19,C11U U13C A20C C22G,≤ 0.5
20,C11U U13C C24A A43C G50C,≤ 0.5
21,C11U U13C C24A A43C G50C C60G A70U,0.567
22,C11U U13C C30U A43G,≤ 0.5
23,C11U U13G U19A C22G G25A A65C,≤ 0.5
24,C11U U13G U19A C22G G25A C61A,≤ 0.5

row,Variant,yeast fitness
1,C11U U13G U19A C22G G25A G48A A69U,≤ 0.5
2,C11U U16A U54C,≤ 0.5
3,C11U U16C C24U,0.591
4,C11U U16C G23A A36C,≤ 0.5
5,C11U U19A A43U U59A G63A,≤ 0.5
6,C11U U19A C29G,0.704
7,C11U U19A C33U G41C A45C,≤ 0.5
8,C11U U19C C27G,0.66
9,C11U U19C C31A G50U C62G,≤ 0.5
10,C11U U19C C61G A65C,≤ 0.5
11,C11U U19C G23A G25A C55U,0.537
12,C11U U19G,0.962
13,C11U U19G C34U G56A,≤ 0.5
14,C11U U19G C66A,0.54
15,C11U U19G G52A,0.609
16,C11U U26C C61G A65C,≤ 0.5
17,C11U U26G U35C G63A A70G,≤ 0.5
18,C11U U28A C33G,0.619
19,C11U U28A G58C A70C,≤ 0.5
20,C11U U28C C29G G67A,≤ 0.5
21,C11U U28C U32G,0.569
22,C11U U28G,0.792
23,C11U U28G C30A,≤ 0.5
24,C11U U28G G51C U64A C66U A69C,≤ 0.5

row,Variant,yeast fitness
1,C11U U32A A70C,0.614
2,C11U U32C A45C,0.885
3,C11U U32G U54A G67C,≤ 0.5
4,C11U U35A G38A C55G,≤ 0.5
5,C11U U35A G38A C61G,0.565
6,C11U U35A G38A G56C,≤ 0.5
7,C11U U35C C55A A69U,≤ 0.5
8,C11U U47A C60G C62A,≤ 0.5
9,C11U U54A G58C,≤ 0.5
10,C11U U54C C61U,≤ 0.5
11,C11U U59A,0.757
12,C11U U64A,0.71
13,C11U U64C,0.879
14,G12A A14C C31U,≤ 0.5
15,G12A A14C C34G,≤ 0.5
16,G12A A14G A21G C24G U28G,0.674
17,G12A A14U C30U,≤ 0.5
18,G12A A15C,0.773
19,G12A A15G A43C,≤ 0.5
20,G12A A15G A43C A65G,≤ 0.5
21,G12A A15G A65C,≤ 0.5
22,G12A A15G A69C,0.707
23,G12A A15G G39C,≤ 0.5
24,G12A A15U A21C U47A,≤ 0.5

row,Variant,yeast fitness
1,G12A A15U C24A A45G,≤ 0.5
2,G12A A20C A43U U47C C62U A70C,≤ 0.5
3,G12A A20C C49G,0.539
4,G12A A20G C24U C27A A70U,≤ 0.5
5,G12A A20G G63A,≤ 0.5
6,G12A A20U C62U A65G,≤ 0.5
7,G12A A20U U32A C49G G63A A65U,0.535
8,G12A A21C A70U,0.563
9,G12A A21C U59A G67A,≤ 0.5
10,G12A A21G C46A,0.936
11,G12A A21G G48A A65U,0.534
12,G12A A21U,0.729
13,G12A A36C A37C U53G A70C,≤ 0.5
14,G12A A36G U47G G63A A65U,≤ 0.5
15,G12A A36U U54C,0.54
16,G12A A40U G52C C60G,≤ 0.5
17,G12A A43G A69U,0.803
18,G12A A43U A45C C49U G67C,≤ 0.5
19,G12A A43U A45C G67C,0.542
20,G12A A43U G58C,0.632
21,G12A A45C C49G,0.619
22,G12A A57C C66G,≤ 0.5
23,G12A A57G,0.909
24,G12A A57G A69C,≤ 0.5

row,Variant,yeast fitness
1,G12A A57U,0.668
2,G12A C22A A36G A37G,≤ 0.5
3,G12A C22A A36G A37G A57U,≤ 0.5
4,G12A C22A C29U A69U,≤ 0.5
5,G12A C22G C29G C30U A36U U47C,0.571
6,G12A C24A A36U A65U,≤ 0.5
7,G12A C24A A36U A69C,0.599
8,G12A C24A A36U C61U,0.618
9,G12A C24A A36U G51C C55U A69C A70U,0.532
10,G12A C24A A45G G50A,≤ 0.5
11,G12A C24A U26A C31A G67A,≤ 0.5
12,G12A C24G A40C A42G A43C C46U G68C A69U,≤ 0.5
13,G12A C24G G68A,≤ 0.5
14,G12A C24G U47A C49G A69C,≤ 0.5
15,G12A C24U C27A A70U,≤ 0.5
16,G12A C24U C61A G67A,≤ 0.5
17,G12A C27A C29U,0.981
18,G12A C27A C29U A36G,≤ 0.5
19,G12A C27A C30G,0.626
20,G12A C27A G67C,0.548
21,G12A C27G A36U A65U,≤ 0.5
22,G12A C27G C34U A43C A57U G58A C62G,≤ 0.5
23,G12A C27U A42U C62U,≤ 0.5
24,G12A C27U C30G G68U,≤ 0.5

row,Variant,yeast fitness
1,G12A C27U C49U,0.611
2,G12A C27U G67A,0.571
3,G12A C29A A42U A45U C61G,≤ 0.5
4,G12A C29G U35G C61U,≤ 0.5
5,G12A C30G,0.689
6,G12A C30G A65U,≤ 0.5
7,G12A C30G C46G,≤ 0.5
8,G12A C30U A45C C60G,≤ 0.5
9,G12A C33G A36C G44A,≤ 0.5
10,G12A C33U,0.839
11,G12A C33U A36C C62U,0.553
12,G12A C33U G63A,≤ 0.5
13,G12A C34G A37G G38A G50A,≤ 0.5
14,G12A C46A U47A,0.75
15,G12A C46G,1
16,G12A C46U G51A C66U,0.615
17,G12A C49U,0.93
18,G12A C49U A65C,0.676
19,G12A C55U,0.908
20,G12A C60A,0.579
21,G12A C60A A70G,≤ 0.5
22,G12A C60U,0.777
23,G12A C61G,0.605
24,G12A C62U A70U,0.695

row,Variant,yeast fitness
1,G12A G17A U26G C33A A37U A45U,≤ 0.5
2,G12A G18A U19C C55U A57C G58C G63A,≤ 0.5
3,G12A G18C A42U A70G,0.598
4,G12A G18C C29U A57C A65C,≤ 0.5
5,G12A G23A C27G C30G,≤ 0.5
6,G12A G23A U28G C49U G56C A65U,0.526
7,G12A G23A U35G A36G C62U A69G,≤ 0.5
8,G12A G25A A70C,0.76
9,G12A G25A C30G G58C C66A,≤ 0.5
10,G12A G25A C60A,≤ 0.5
11,G12A G25A C62G,≤ 0.5
12,G12A G25C C30G,≤ 0.5
13,G12A G38C,0.869
14,G12A G38C C49U C62U A69U,0.973
15,G12A G39C,0.896
16,G12A G39C C46A,0.554
17,G12A G39C U47A,≤ 0.5
18,G12A G41C A45C G68A,≤ 0.5
19,G12A G41U,0.819
20,G12A G44C G50A,0.608
21,G12A G48C,0.754
22,G12A G48C U54C,0.567
23,G12A G52A,0.688
